Assay outcomes: PubChem BioAssay, Broad Institute
Rtt109 HAT inh – blocks Candida albicans Rtt109/Vps75 acetyltransferase activity; purified Rtt109/Vps75, ThioGlo CoA-SH fluorescence, 4 h; hit rate 0.16% among 330,000; inhibition, % at 34.9 µM; Q5AAJ8;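 active = inhibition of at least 50% in every replicate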
ERAP1 HTS inh – ERAP1 (human) enzyme inhibition | hit rate 0.15% among 340,000 | AID 652197 | Q9NZ08 | recombinant ERAP1, Leu-AMC fluorescence, 60 min | inhibition, % at 10.7 µM;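 active = mean replicate inhibition of at least 30%, or all replicates individually reaching that 30% level; inactive = mean below 30% and not every replicate reaching it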
Target sequence (Q9NZ08 whole entry, looked up): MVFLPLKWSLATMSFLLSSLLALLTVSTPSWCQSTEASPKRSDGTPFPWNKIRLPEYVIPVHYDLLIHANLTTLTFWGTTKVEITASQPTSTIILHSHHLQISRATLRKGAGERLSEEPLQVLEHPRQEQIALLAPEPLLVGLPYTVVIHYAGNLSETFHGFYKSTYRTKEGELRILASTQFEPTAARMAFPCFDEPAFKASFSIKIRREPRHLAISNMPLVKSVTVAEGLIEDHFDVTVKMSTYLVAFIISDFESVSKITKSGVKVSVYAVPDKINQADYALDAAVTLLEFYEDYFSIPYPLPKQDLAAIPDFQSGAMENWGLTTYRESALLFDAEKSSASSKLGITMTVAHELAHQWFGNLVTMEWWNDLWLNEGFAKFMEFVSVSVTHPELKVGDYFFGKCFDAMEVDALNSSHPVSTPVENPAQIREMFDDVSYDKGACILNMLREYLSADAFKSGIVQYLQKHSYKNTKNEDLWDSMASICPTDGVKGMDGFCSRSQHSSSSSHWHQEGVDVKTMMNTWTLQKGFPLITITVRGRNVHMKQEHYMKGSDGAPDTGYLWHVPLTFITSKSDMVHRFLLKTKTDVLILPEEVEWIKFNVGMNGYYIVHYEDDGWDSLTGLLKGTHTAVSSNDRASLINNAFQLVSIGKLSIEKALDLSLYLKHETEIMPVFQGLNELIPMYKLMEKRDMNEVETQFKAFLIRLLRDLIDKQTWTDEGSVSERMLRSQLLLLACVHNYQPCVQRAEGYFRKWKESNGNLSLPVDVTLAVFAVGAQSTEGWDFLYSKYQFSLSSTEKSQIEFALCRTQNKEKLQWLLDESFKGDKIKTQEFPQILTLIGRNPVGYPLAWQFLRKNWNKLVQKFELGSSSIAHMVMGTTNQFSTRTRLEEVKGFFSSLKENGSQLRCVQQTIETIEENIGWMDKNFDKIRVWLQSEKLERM
AF4-AF9 inh – blocks AF4 peptide binding to human AF9; AlphaScreen, biotin-AF4 peptide binding to FLAG-AF9; inhibition, % at 10 µM; hit rate 0.47% among 350,000;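 active = every replicate reaching a set inhibition limit, whatever the replicate mean, cut at about 25% in these data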
miR-122 sensor – blocks miR-122 activity in Huh7 sensor cells; hit rate 0.3% among 340,000; Huh7 miR-122 Renilla luciferase sensor, 48 h; neutral wells = 0, positive control = 100; activation (reporter increase), % at 12.5 µM;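 active = mean replicate activation score at least 90 and every replicate individually at or above 90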;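 also: higher luciferase means less miR-122 activity so hits act as miR-122 inhibitors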
S100A4 inh HTS – blocks human S100A4 binding to myosin IIA peptide. P26447. S100A4/TAMRA-MyoIIA peptide fluorescence polarization. inhibition, % at 10.7 µM. hit rate 0.14% among 360,000. AID 652163;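 active = mean inhibition of at least 70% across replicates, with every replicate also reaching that level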
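Compound dosing: one dose per compound; test system: human S100A4 monomer with TAMRA-labelled myosin IIA peptide; probe or stimulus: TAMRA-labelled myosin IIA heavy-chain peptide probe, 5 nM; medium: HEPES buffer with Ca2+, pH 7.2; schedule: 5 min incubation before reading; benchmarks: neutral control DMSO, positive control TFP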
Each line names hits and unclear results; the compound was inactive in the other large screens; ! = not active in a repeat. Compounds with a hit are over-represented: about 0.86% of the library has one in this group of screens.

C[C@@H]1CN([C@@H](C)CO)C(=O)Cc2cc(NC(=O)c3ccncc3)ccc2O[C@H]1CN(C)Cc1ccncc1	none (no result: Rtt109 HAT inh)
COc1ccc(-c2ccccc2[C@H]2[C@@H](CO)N(C(=O)C3CC3)[C@H]2C#N)cc1	none (no result: Rtt109 HAT inh, miR-122 sensor)
CC1C[N+](=C2C=C(N3CCOCC3)CC(C)(C)C2)CC(C)O1 (stereo unspecified)	ERAP1 HTS inh 55.4
CCC(=O)N1C[C@H]2[C@@H](c3ccccc31)[C@H](CO)N2Cc1ccccc1Cl	none (no result: Rtt109 HAT inh)
COc1ccc(NC(=O)N(C)C[C@@H]2Oc3ccc(N(C)C)cc3C(=O)N([C@H](C)CO)C[C@@H]2C)cc1	none (no result: Rtt109 HAT inh)
CCCC#Cc1ccc2c(c1)O[C@@H](CN(C)C(=O)CC1CC1)[C@H](C)CN([C@@H](C)CO)S2(=O)=O	none (no result: Rtt109 HAT inh)
O=C(O)C(Cc1ccccc1)N1C(=O)/C(=C/c2ccccc2)SC1=S (stereo unspecified)	Rtt109 HAT inh 53 (no result: ERAP1 HTS inh, AF4-AF9 inh, S100A4 inh HTS)
Cn1ccc2c(N3CCOCC3)cc3c(c21)C1CCC3C1 (stereo unspecified)	AF4-AF9 inh 26 (no result: Rtt109 HAT inh)
C[C@@H]1CN([C@H](C)CO)C(=O)c2cc(N(C)C)ccc2O[C@@H]1CN(C)Cc1ccc(Oc2ccccc2)cc1	AF4-AF9 inh 52 (no result: Rtt109 HAT inh)
C[C@@H]1CN([C@H](C)CO)S(=O)(=O)c2ccc(-c3ccncc3)cc2O[C@@H]1CN(C)C(=O)C1CCC1	none (no result: Rtt109 HAT inh, ERAP1 HTS inh, AF4-AF9 inh, S100A4 inh HTS)
CN1CCN(C(=S)c2cn(Cc3ccc(F)cc3)c3ccccc23)CC1	AF4-AF9 inh 31.0 (no result: Rtt109 HAT inh, miR-122 sensor)
C[C@H]1CN([C@@H](C)CO)C(=O)c2cccc(N(C)C)c2O[C@@H]1CN(C)C(=O)Nc1cccc2ccccc12	none (no result: Rtt109 HAT inh)
CCOC(=O)N1CCN(c2ncnc3c2oc2nc(C(C)C)c4c(c23)CCC4)CC1	miR-122 sensor 206.8 (no result: ERAP1 HTS inh, AF4-AF9 inh, S100A4 inh HTS)
C[C@@H]1CN([C@@H](C)CO)S(=O)(=O)c2ccc(-c3ccncc3)cc2O[C@H]1CN(C)C	none (no result: Rtt109 HAT inh)
C[C@@H]1CN([C@H](C)CO)C(=O)c2cc(NS(=O)(=O)c3cn(C)cn3)ccc2O[C@@H](C)CCCCO[C@H]1CN(C)CC1CCCCC1	none (no result: Rtt109 HAT inh)
O=[N+]([O-])c1c(Nc2ccc(O)cc2)cc(Cl)c2nonc12	ERAP1 HTS inh 42 (no result: miR-122 sensor)
O=c1c2c([N+](=O)[O-])cc([N+](=O)[O-])cc2sn1Cc1ccccc1	ERAP1 HTS inh 88 (no result: miR-122 sensor)
COc1cccc(CN2CC3(CN(C)C3)c3c([nH]c4cc(OC)ccc34)[C@@H]2CO)c1	S100A4 inh HTS 115.8 (no result: Rtt109 HAT inh, miR-122 sensor)
CCSC1=C(C#N)C(c2cccc(Br)c2)CC(=O)N1 (stereo unspecified)	none
CC1=Nc2cc(C(=O)NCCCN3CCN(C)CC3)ccc2Sc2ccc(C)cc21	AF4-AF9 inh 27.0
CCOCCCn1c(=NC(=O)c2ccco2)c(C(=O)OCC)cc2c(=O)n3cccc(C)c3nc21	ERAP1 HTS inh 60.1
O=C(C[C@H]1CC[C@@H]2[C@H](COC[C@H](O)CN2S(=O)(=O)c2ccc(F)cc2)O1)NCC1CCCCC1	AF4-AF9 inh 28.2 (no result: Rtt109 HAT inh)
O=C(NCc1ccc2c(c1)OCO2)c1ccc(CS(=O)Cc2ccc(Cl)cc2)o1 (stereo unspecified)	none
CC(=O)NC1C(=O)N(CCN2CCOCC2)c2ccc(Br)cc21 (stereo unspecified)	none (no result: miR-122 sensor)
CCN(CC)CCOC(c1ccccc1)c1ccc(C)cc1 (stereo unspecified)	none (no result: miR-122 sensor)
O=C(CCN1CCCCC1)NCC[C@@H]1CC[C@@H](NS(=O)(=O)c2cccc(F)c2)[C@@H](CO)O1	none (no result: Rtt109 HAT inh, miR-122 sensor)
Cc1noc(C)c1NC(=O)N(C)C[C@H]1Oc2c(NC(=O)NC3CCCCC3)cccc2C(=O)N([C@@H](C)CO)C[C@H]1C	none (no result: Rtt109 HAT inh)
CC1=C(C)/C(=N\OS(=O)(=O)c2ccc(C)cc2)C=CC1=O	Rtt109 HAT inh 108.6 (no result: ERAP1 HTS inh, AF4-AF9 inh, miR-122 sensor, S100A4 inh HTS)
C[C@H]1CN([C@@H](C)CO)C(=O)c2cccc(NC(=O)c3cnccn3)c2O[C@H]1CN(C)Cc1ccc(Cl)c(Cl)c1	none (no result: Rtt109 HAT inh)
COc1ccccc1NS(=O)(=O)c1cc(NC(=O)c2cccc(S(=O)(=O)N(C)C)c2)ccc1N1CCOCC1	miR-122 sensor 135.1
COc1ccc(Nc2ccccc2N)cc1	AF4-AF9 inh 40.0
CCNc1nc(N)nc(Oc2ccc(OCCOc3ccccc3)nn2)n1	miR-122 sensor 151 (no result: ERAP1 HTS inh, AF4-AF9 inh, S100A4 inh HTS)
CO[C@@H]1CN(C)C(=O)c2ccc(NC(=O)C3CCC3)cc2OC[C@@H](C)N(Cc2nccs2)C[C@H]1C	none (no result: Rtt109 HAT inh)
CC(=O)N1CCC(C(=O)NCCOc2cccc(C)c2)CC1	AF4-AF9 inh 26
COCCNC(=O)C[C@@H]1CC[C@H]2[C@@H](COc3ccc(NC(=O)C4CCOCC4)cc3C(=O)N2C)O1	none (no result: Rtt109 HAT inh)
COc1cccc(C2CC(=O)NC(SC)=C2C#N)c1 (stereo unspecified)	AF4-AF9 inh 25.4
CCOC(=O)N1CCN(C2=C(NS(=O)(=O)c3ccccc3)C(=O)c3ccccc3C2=O)CC1	AF4-AF9 inh 26
Cc1noc(C)c1S(=O)(=O)Nc1cccc2c1O[C@@H](CN(C)C(=O)NC(C)C)[C@@H](C)CN([C@@H](C)CO)C2=O	none (no result: Rtt109 HAT inh)
O=C(C[C@@H]1C[C@H]2c3cc(NC(=O)NC4CCCC4)ccc3O[C@H]2[C@@H](CO)O1)NCCc1ccccc1	none (no result: Rtt109 HAT inh)
CCCCc1ccc(-n2c(Cc3cccs3)n[nH]c2=S)cc1	Rtt109 HAT inh 72 (no result: miR-122 sensor)
COc1ccc(/C=C/C(=O)O)cc1S(=O)(=O)NCc1ccco1	Rtt109 HAT inh 50 (no result: miR-122 sensor)
O=C(N/N=C/c1sc(N2CCOCC2)nc1-c1ccccc1)c1ccc(O)cc1	none (no result: miR-122 sensor)
CC(C)(C)c1ccc(OCCCC(=O)NC2=NCCS2)cc1	none (no result: ERAP1 HTS inh, AF4-AF9 inh, S100A4 inh HTS)
COc1cccc(C=Cc2nccc3ccccc23)c1OC	none (no result: Rtt109 HAT inh)
CC(C)C#Cc1cnc2c(c1)C(=O)N([C@H](C)CO)C[C@H](C)[C@@H](CN(C)C(=O)c1ccccn1)O2	none (no result: Rtt109 HAT inh)
O=C(Nc1ccc2c(c1)[C@H]1C[C@H](CC(=O)N3CCCCC3)O[C@H](CO)[C@H]1O2)c1ccc2c(c1)OCO2	none (no result: Rtt109 HAT inh)
O=C(CCc1nnc(C2(c3ccc(Cl)cc3)CCC2)o1)NCCCn1cccn1	Rtt109 HAT inh 50 (no result: miR-122 sensor)
C[C@@H]1CN([C@@H](C)CO)S(=O)(=O)c2ccc(C3=CCCC3)cc2O[C@H]1CN(C)Cc1ccccn1	none (no result: Rtt109 HAT inh)
O=C(C[C@@H]1C[C@H]2c3cc(NC(=O)NC4CCCC4)ccc3O[C@H]2[C@H](CO)O1)NCCc1ccccc1	S100A4 inh HTS 111 (no result: Rtt109 HAT inh)
COc1ccc(C(=O)Nc2ccc(S(=O)(=O)NCc3ccco3)cc2)cc1OC	miR-122 sensor 176 (no result: ERAP1 HTS inh, AF4-AF9 inh, S100A4 inh HTS)
CN1C(C(=O)Nc2cccc(O)c2)=CC(c2cccs2)=NS1(=O)=O	AF4-AF9 inh 26.8
CC1CCN(C(=O)CNC(=O)Cc2ccccc2)CC1	none
CCC(=O)N1CC2(C1)CN(C(=O)CN1CCOCC1)[C@H](CO)c1[nH]c3cc(OC)ccc3c12	none (no result: Rtt109 HAT inh, ERAP1 HTS inh, miR-122 sensor, S100A4 inh HTS)
C/C=C/c1ccc([C@H]2[C@@H](CO)N(C(=O)c3cnccn3)C23CN(C(=O)CC)C3)cc1	none (no result: Rtt109 HAT inh, miR-122 sensor)
